ChEMBL document CHEMBL3817777, “A new motif for inhibitors of geranylgeranyl diphosphate synthase” (Bioorg Med Chem, 2016)
Active and inactive are the calls of the source. The rule behind the calls is not given here.

Legend:
[1] = target: T1, Geranylgeranyl pyrophosphate synthase (Homo sapiens) (UniProt O95749); assay: Inhibition of GGDPS in human RPMI8266 cells assessed as disruption of Rap1a geranylgeranylation at 1 uM after 48 hrs by immunoblot analysis in presence of GGDP; type: cell-based
T1 sequence (whole entry): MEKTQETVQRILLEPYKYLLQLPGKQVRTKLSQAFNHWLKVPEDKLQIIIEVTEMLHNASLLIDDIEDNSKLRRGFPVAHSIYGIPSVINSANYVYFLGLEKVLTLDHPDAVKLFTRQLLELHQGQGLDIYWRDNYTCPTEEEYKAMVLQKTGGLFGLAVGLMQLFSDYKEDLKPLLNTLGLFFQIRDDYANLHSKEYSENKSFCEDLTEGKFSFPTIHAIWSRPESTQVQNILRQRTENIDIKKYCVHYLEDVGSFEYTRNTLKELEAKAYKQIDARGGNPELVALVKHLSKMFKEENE
Procedure, shortened: (§1)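 Cells were lysed in RIPA buffer (0.15 M NaCl, 1% deoxycholate, 0.1% SDS, 1% Triton X-100, 0.05 M Tris HCl) with protease and phosphatase inhibitors. Protein was quantified by BCA, and equal amounts were run on SDS-PAGE and transferred to PVDF. Blots were probed for unmodified Rap1a, a GGTase I substrate, and detected with HRP secondary antibodies and ECL.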

[2] = Cytotoxicity against human MM1S cells after 48 hrs by MTT assay; type: functional, cell-based; conditions: MM1.S
Procedure, shortened: (§2)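 Cells were plated at 2.5 ×10^4 cells/100 μL/well and exposed to compounds for 48 hrs. MTT (5 mg/mL in PBS) was then added for 4 hrs, and the product was solubilized overnight at 37 °C in 0.01 M HCl/10% SDS. Absorbance was read at 540 nm, with untreated controls set as 100% MTT activity. Each test ran in quadruplicate across three independent experiments, and EC50 is reported as mean ± standard deviation.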

[3] = target: T1, Geranylgeranyl pyrophosphate synthase (Homo sapiens); assay: Inhibition of GGDPS in human RPMI8266 cells assessed as disruption of Rap1a geranylgeranylation after 48 hrs by immunoblot analysis; type: cell-based; procedure, shortened: as §1
[4] = Cytotoxicity against human RPMI8266 cells after 48 hrs by MTT assay; type: functional, cell-based; conditions: RPMI8266, 48 h; procedure, shortened: as §2
[5] = Cytotoxicity against human ALMC2 cells after 48 hrs by MTT assay; type: functional, cell-based; conditions: ALMC2, 48 h; procedure, shortened: as §2
[6] = target: T1, Geranylgeranyl pyrophosphate synthase (Homo sapiens); assay: Inhibition of GGDPS in human RPMI8266 cells assessed as lambda light chain levels at 1 uM after 48 hrs by ELISA in presence of GGDP; type: cell-based
[7] = target: T1, Geranylgeranyl pyrophosphate synthase (Homo sapiens); assay: Inhibition of GGDPS in human RPMI8266 cells assessed as lambda light chain levels after 48 hrs by ELISA; type: cell-based
[8] = target: T1, Geranylgeranyl pyrophosphate synthase (Homo sapiens); assay: Inhibition of GGDPS in human RPMI8266 cells assessed as lambda light chain levels at low concentrations after 48 hrs by ELISA; type: cell-based
[9] = target: T1, Geranylgeranyl pyrophosphate synthase (Homo sapiens); assay: Inhibition of GGDPS in human RPMI8266 cells assessed as disruption of Rap1a geranylgeranylation at low concentrations after 48 hrs by immunoblot analysis; type: cell-based; procedure, shortened: as §1
[10] = target: T1, Geranylgeranyl pyrophosphate synthase (Homo sapiens); assay: Inhibition of GGDPS in human RPMI8266 cells assessed as lambda light chain levels at 5 uM after 48 hrs by ELISA in presence of mevalonate; type: cell-based
[11] = target: T1, Geranylgeranyl pyrophosphate synthase (Homo sapiens); assay: Inhibition of GGDPS in human RPMI8266 cells assessed as disruption of Rap1a geranylgeranylation at 5 uM after 48 hrs by immunoblot analysis in presence of GGDP; type: cell-based; procedure, shortened: as §1
[12] = target: T1, Geranylgeranyl pyrophosphate synthase (Homo sapiens); assay: Inhibition of GGDPS in human RPMI8266 cells assessed as lambda light chain levels at 5 uM after 48 hrs by ELISA in presence of GGDP; type: cell-based
[13] = target: T1, Geranylgeranyl pyrophosphate synthase (Homo sapiens); assay: Inhibition of GGDPS in human RPMI8266 cells assessed as disruption of Rap1a geranylgeranylation at 5 uM after 48 hrs by immunoblot analysis in presence of mevalonate; type: cell-based; procedure, shortened: as §1

inhibition [1] | inhibition [3] | inhibition [6] | inhibition [7] | inhibition [8] | inhibition [9] | inhibition [10] | inhibition [11] | inhibition [12] | inhibition [13] | SMILES | EC50 [2] | EC50 [4] | EC50 [5]
inactive | Dose-dependent effect | inactive | Dose-dependent effect |  |  |  |  |  |  | CC(C)=CCC/C(C)=C/CC(C)(P(=O)(OCC[C@@H](C)CCC=C(C)C)OCOC(=O)C(C)(C)C)P(=O)(OCOC(=O)C(C)(C)C)OCOC(=O)C(C)(C)C (stereo partly drawn) | 2.7 µM | 1.6 µM | 5.4 µM
 | Dose-dependent effect |  | Dose-dependent effect |  |  |  |  |  |  | C=CCC(C/C=C(\C)CCC=C(C)C)(P(=O)(OCC[C@@H](C)CCC=C(C)C)OCOC(=O)C(C)(C)C)P(=O)(OCOC(=O)C(C)(C)C)OCOC(=O)C(C)(C)C (stereo partly drawn) | 10.7 µM | 8.4 µM | 25.4 µM
 | Dose-dependent effect |  | Dose-dependent effect |  |  |  |  |  |  | CC(C)=CCC/C(C)=C/CC(CC=C(C)C)(P(=O)(OCC[C@@H](C)CCC=C(C)C)OCOC(=O)C(C)(C)C)P(=O)(OCOC(=O)C(C)(C)C)OCOC(=O)C(C)(C)C (stereo partly drawn) | 25.3 µM | 7.3 µM | 28.2 µM
 |  |  |  | Active | Active |  |  |  |  | CC(C)=CCC/C(C)=C/CC(C)(P(=O)(OCC[C@H](C)CCC=C(C)C)OCOC(=O)C(C)(C)C)P(=O)(OCOC(=O)C(C)(C)C)OCOC(=O)C(C)(C)C (stereo partly drawn) |  |  | 
 | Dose-dependent effect |  | Dose-dependent effect |  |  |  |  |  |  | CC(C)=CCC/C(C)=C/CC(C/C=C(\C)CCC=C(C)C)(P(=O)(OCC[C@@H](C)CCC=C(C)C)OCOC(=O)C(C)(C)C)P(=O)(OCOC(=O)C(C)(C)C)OCOC(=O)C(C)(C)C (stereo partly drawn) | 48.2 µM | 26.7 µM | > 100 µM
 | Dose-dependent effect |  | Dose-dependent effect |  |  |  |  |  |  | CC(C)=CCC/C(C)=C/CC(P(=O)(OCC[C@@H](C)CCC=C(C)C)OCOC(=O)C(C)(C)C)P(=O)(OCOC(=O)C(C)(C)C)OCOC(=O)C(C)(C)C (stereo partly drawn) | 5.7 µM | 7.1 µM | 12.6 µM
 |  |  |  |  |  | inactive | inactive | inactive | inactive | CC[C@H](C)C(=O)O[C@H]1C[C@@H](C)C=C2C=C[C@H](C)[C@H](CC[C@@H]3C[C@@H](O)CC(=O)O3)[C@H]21 |  |  | 
